Tested on: primary mouse neuronal cultures
Assay: Synaptic recordings
Format: cell-based
Details: compared with the control
In short: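 Primary neurons from E18 mouse embryos plated at 10 K per well on coverslips. At DIV 11–13, sister coverslips from the same pups were treated 24 or 72 h before recording with DMSO (n = 4), γ-secretase inhibitor DAPT (n = 5) or test compound (n = 4), and all recorded the same day. Spontaneous miniature events analysed for frequency, interevent interval, amplitude and decay. Access resistance 2–14 MΩ.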

C[C@H](NC(=O)Cc1cc(F)cc(F)c1)C(=O)N[C@H](C(=O)OC(C)(C)C)c1ccccc1 [difluorphenacetyl-alanyl phenylglycine t-butyl ester]
Single quantum (amplitudes below 20 pA) and multiquantal (~35–45 pA) releases: significantly more
